Calls of active or inactive are those of the source. The calls are words filed in the database; no cut-off is given here.
What was measured:
[1] = biological target: T1, Hypoxia-inducible factor 1-alpha (Homo sapiens, UniProt Q16665); experiment: Inhibition of hypoxia-induced HIF1alpha transcriptional activity in human LNCAP cells assessed as compound concentration causing inhibition of transcriptional activity measured after 18 hrs by hypoxia response element-driven dual luciferase reporter gene assay relative to hypoxia control; type: cell-based
Outline: (§1)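 LNCaP cells seeded 15 000/well and cotransfected (Lipofectamine 3000) with 10 ng pGL4.42 HRE-luciferase and 1 ng pRL-TK. After 24 h, treated in phenol-free RPMI-1640 with 0.1% charcoal-stripped FBS containing compound (0.1, 1, 10 μM). Incubated 18 h at 1% O2. Dual-luciferase HRE:TK ratio normalized to hypoxic DMSO control. Quadruplicate wells, triplicate experiments, Wilcoxon test with Hochberg correction.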
Target sequence in this assay (Q16665 whole entry, looked up): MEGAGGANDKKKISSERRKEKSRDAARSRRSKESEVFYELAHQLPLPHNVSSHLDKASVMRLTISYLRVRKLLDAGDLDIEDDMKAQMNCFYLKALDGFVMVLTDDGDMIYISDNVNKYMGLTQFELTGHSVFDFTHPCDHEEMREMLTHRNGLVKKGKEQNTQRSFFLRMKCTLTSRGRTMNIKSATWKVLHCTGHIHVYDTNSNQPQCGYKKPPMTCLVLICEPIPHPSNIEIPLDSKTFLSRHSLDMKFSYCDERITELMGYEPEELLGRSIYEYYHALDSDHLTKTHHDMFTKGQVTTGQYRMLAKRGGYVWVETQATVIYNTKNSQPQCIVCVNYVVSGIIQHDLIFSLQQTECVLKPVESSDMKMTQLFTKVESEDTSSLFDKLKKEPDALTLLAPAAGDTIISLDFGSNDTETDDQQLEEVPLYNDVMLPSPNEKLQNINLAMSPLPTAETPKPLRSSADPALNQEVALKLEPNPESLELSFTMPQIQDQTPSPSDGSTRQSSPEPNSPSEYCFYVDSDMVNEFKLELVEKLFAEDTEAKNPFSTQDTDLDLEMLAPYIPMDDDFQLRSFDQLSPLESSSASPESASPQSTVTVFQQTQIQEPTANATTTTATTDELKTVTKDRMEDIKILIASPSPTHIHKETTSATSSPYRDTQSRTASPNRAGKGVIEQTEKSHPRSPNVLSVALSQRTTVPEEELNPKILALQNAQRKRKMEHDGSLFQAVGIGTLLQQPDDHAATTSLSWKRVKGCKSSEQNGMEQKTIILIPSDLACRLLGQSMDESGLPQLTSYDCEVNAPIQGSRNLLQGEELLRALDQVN

[2] = Cytotoxicity against human LNCAP cells measured after 18 hrs under hypoxic condition by CCK8 assay; type: functional, cell-based
Outline: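 LNCaP cells in phenol-free RPMI-1640 with 10% FBS, seeded 15 000 cells/well. After 24 h, exposed to compound (0.1−10 μM), tirapazamine or DMSO (0.5%, v/v) for 18 h at 1% O2. CCK-8 absorbance read at 450 nm after 2 h at 37 °C and normalized to DMSO controls to give percent viability. Quadruplicate wells, triplicate experiments.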

[3] = Cytotoxicity against human HCT116 cells measured after 18 hrs under hypoxic condition by CCK8 assay; type: functional, cell-based; conditions: HCT-116, 18 h
Outline: (§2)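 HCT 116 cells in McCoy's 5A with 10% FBS, seeded 10 000 cells/well. After 24 h, treated with compound (0.05−50 μM), tirapazamine positive control or DMSO (0.5%, v/v). Incubated 18 h or 48 h at 0.5% O2, then CCK-8 for 2 h at 37 °C with absorbance at 450 nm. Percent viability relative to DMSO controls. Quadruplicate wells, triplicate experiments.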

[4] = biological target: T1, Hypoxia-inducible factor 1-alpha; experiment: Inhibition of hypoxia-induced HIF1alpha transcriptional activity in human HCT116 cells assessed as compound concentration causing inhibition of transcriptional activity measured after 18 hrs by hypoxia response element-driven dual luciferase reporter gene assay relative to hypoxia control; type: cell-based; conditions: HCT-116
Outline: (§3)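 HCT 116 cells seeded 50 000/well and cotransfected (Lipofectamine 2000) with 100 ng pGL4.42 HRE-firefly luciferase and 10 ng pRL-TK Renilla. After 24 h, treated in 0.1% FBS medium with compound (0.01−10 μM), chetomin (0.5 μM) or tirapazamine (25 μM). Incubated 18 h at 0.5% O2 or normoxia. HRE:TK ratio normalized to hypoxic DMSO control. Wilcoxon test with Hochberg correction.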
Target sequence in this assay (Q16665 whole entry, looked up): as above

[5] = biological target: T1, Hypoxia-inducible factor 1-alpha; experiment: Displacement of GST-tagged p300-CH1 domain (323 to 423 residues) from synthetic biotinylated HIF-1alpha C-TAD domain (786 to 826 residues) (unknown origin) measured after overnight incubation by fluorescence analysis
Outline: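 Cell-free protein–protein displacement assay. The p300 CH1 domain is displaced from the HIF-1α C-TAD, which is immobilized on streptavidin-coated plates. IC50 values derived.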
Target sequence in this assay (Q16665 whole entry): as the sequence (Q16665 whole entry, looked up) above

[6] = Cytotoxicity against human COLO205 cells measured after 48 hrs under hypoxic condition by CCK8 assay; type: functional, cell-based; conditions: COLO 205, 48 h
Outline: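 COLO 205 cells in RPMI-1640 with 10% FBS, seeded 15 000 cells/well. After 24 h, treated with fresh medium holding compound (0.001−10 μM), tirapazamine positive control or DMSO (0.5%, v/v). Incubated 48 h at 0.5% O2, then CCK-8 added for 2 h at 37 °C and absorbance read at 450 nm. Viability normalized to DMSO controls. Quadruplicate wells, triplicate experiments.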

[7] = biological target: T1, Hypoxia-inducible factor 1-alpha; experiment: Inhibition of hypoxia-induced HIF1alpha transcriptional activity in human HCT116 cells at 0.1 to 10 uM measured after 18 hrs by hypoxia response element-driven dual luciferase reporter gene assay relative to hypoxia control; type: cell-based; conditions: HCT-116; outline: as §3
Target sequence in this assay (Q16665 whole entry, looked up): as above

[8] = biological target: T1, Hypoxia-inducible factor 1-alpha; experiment: Inhibition of hypoxia-induced HIF1alpha transcriptional activity in human LNCAP cells at 0.1 to 10 uM measured after 18 hrs by hypoxia response element-driven dual luciferase reporter gene assay relative to hypoxia control; type: cell-based; outline: as §1
Target sequence in this assay (Q16665 whole entry, looked up): as above

[9] = biological target: T1, Hypoxia-inducible factor 1-alpha; experiment: Inhibition of HIF-1alpha in human LNCAP cells assessed as decrease in VEGF secretion at 0.5 uM measured after 18 hrs under hypoxic conditions by ELISA; type: cell-based
Outline: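 LNCaP cells seeded 15 000/well in 96-well plates and incubated overnight at 37 °C. Medium then replaced with medium containing 0.1% charcoal-stripped FBS plus compound at 0.25, 0.5 or 1 μM, or DMSO control. Incubated 18 h at 1% O2. Supernatant diluted 2-fold and VEGF quantified by Quantikine ELISA. Values normalised per cell using CCK-8 viability. Triplicate experiments; exact Wilcoxon test with Hochberg correction.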
Target sequence in this assay (Q16665 whole entry, looked up): as above

[10] = biological target: T1, Hypoxia-inducible factor 1-alpha; experiment: Inhibition of hypoxia-induced HIF1alpha transcriptional activity in human HCT116 cells at 0.25 to 0.5 uM measured after 18 hrs by hypoxia response element-driven dual luciferase reporter gene assay relative to hypoxia control; type: cell-based; conditions: HCT-116
Outline: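 HCT 116 cells seeded 50 000/well and cotransfected with 100 ng pGL4.42 (4×HRE-firefly luciferase) and 10 ng pRL-TK Renilla using Lipofectamine 2000. After 24 h, cells treated in medium with 0.1% FBS, compound 0.01–10 μM. Incubated 18 h at 0.5% O2 or normoxia. HRE:TK signal divided by the mean of the DMSO hypoxic controls gives fold-induction. Quadruplicate wells, triplicate experiments.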
Target sequence in this assay (Q16665 whole entry, looked up): as above

[11] = biological target: T1, Hypoxia-inducible factor 1-alpha; experiment: Inhibition of hypoxia-induced HIF1alpha transcriptional activity in human LNCAP cells at 0.25 to 0.5 uM measured after 18 hrs by hypoxia response element-driven dual luciferase reporter gene assay relative to hypoxia control; type: cell-based
[12] = biological target: T1, Hypoxia-inducible factor 1-alpha; experiment: Inhibition of HIF1alpha in human LNCAP cells assessed as hypoxia-induced VEGF secretion at 0.25 to 1 uM measured after […] under hypoxic conditions by ELISA; type: cell-based
[13] = Cytotoxicity against human HCT116 cells measured after 48 hrs under hypoxic condition by CCK8 assay; type: functional, cell-based; conditions: HCT-116, 48 h; outline: as §2
[14] = biological target: T1, Hypoxia-inducible factor 1-alpha; experiment: Inhibition of HIF1alpha in human LNCAP cells assessed as hypoxia-induced VEGF secretion at 0.5 uM measured after 18 hrs under hypoxic conditions by ELISA
[15] = biological target: T1, Hypoxia-inducible factor 1-alpha; experiment: Inhibition of HIF-1alpha in human PC3 cells assessed as decrease in ENO1 mRNA expression level; type: cell-based; conditions: PC-3
[16] = biological target: T1, Hypoxia-inducible factor 1-alpha; experiment: Inhibition of HIF-1alpha in human PC3 cells assessed as decrease in LDHA mRNA expression level; type: cell-based; conditions: PC-3
[17] = biological target: T1, Hypoxia-inducible factor 1-alpha; experiment: Inhibition of HIF-1alpha in human PC3 cells assessed as decrease in VEGF mRNA expression level; type: cell-based; conditions: PC-3

Row | inhibition [14] | SMILES | Concentration causing inhibition [1] [µM] | IC50 [2] [µM] | IC50 [3] [µM] | Concentration causing inhibition [4] [µM] | IC50 [5] [µM] | IC50 [6] [µM] | inhibition (qualitative active call) [7] | inhibition outcome (active/inactive) [8] | inhibition [9] | inhibition [10] | inhibition [11] | inhibition [12] | IC50 [13] [µM] | inhibition [15] | inhibition [16] | inhibition [17]
1 |  | O=C1C2=C(C3=NCCc4c[nH]c1c43)[C@]1(C=C(Br)[C@H](O)C(Br)=C1)CCN2 | 1 | > 10 | 8.6 | 10 | 35.2 | 5.1 | Active | Active |  |  |  |  |  |  |  | 
2 |  | CN1C(=O)[C@@]2(CO)SS[C@@]1(Cc1cn([C@]34C[C@@]56SS[C@](CO)(C(=O)N5[C@H]3Nc3ccccc34)N(C)C6=O)c3ccccc13)C(=O)N2C |  |  |  |  | 1.9 |  |  |  | Active | Active | Active |  |  |  |  | 
3 |  | O=C1C2=C3C4=[N+](CCc5c[nH]c1c54)[C@@H]1C(=O)C=C4S[C@@H](C[C@@]43[C@H]1O)N2 | 1 | 8.3 | 6.2 | 0.1 | 0.73 | 7.6 | Active | Active |  |  |  | Active | > 50 |  |  | 
4 |  | O=C1C=C(S[C@H]2[C@H]3C(=O)C=C4S[C@H]5C[C@]42C2=C(N5)C(=O)c4[nH]cc5c4C2=[N+]3CC5)[C@]2(C=C1Br)CCNC1=C2C2=NCCc3c[nH]c(c32)C1=O | 1 | > 10 | > 10 | 0.1 | 2.4 | > 10 | Active | Active |  |  |  |  | 26.8 |  |  | 
5 |  | O=C1C=C(SSC2=CC(=O)C(Br)=C[C@]23CCNC2=C3C3=NCCc4c[nH]c(c43)C2=O)[C@]2(C=C1Br)CCNC1=C2C2=NCCc3c[nH]c(c32)C1=O |  | > 10 | > 10 | 0.1 | > 100 | > 10 | Active |  |  |  |  |  |  |  |  | 
6 |  | O=C1C=C2S[C@H]3C[C@]2(C=C1Br)C1=C(N3)C(=O)c2[nH]cc3c2C1=NCC3 [(+)-DISCORHABDIN B] | 1 | 7 | 3.1 | 0.1 | 3.7 | 1.8 | Active | Active |  |  |  |  |  |  |  | 
7 |  | Nc1n[n+]([O-])c2ccccc2[n+]1[O-] [TIRAPAZAMINE] |  |  | 72.7 |  |  | 47.7 |  |  |  |  |  |  | 11.9 |  |  | 
8 | Active | Cn1c(C[C@H](N)C(=O)O)cnc1S[C@H]1[C@H]2C(=O)C=C3S[C@H]4C[C@]31C1=C(N4)C(=O)c3[nH]cc4c3C1=[N+]2CC4 | 0.1 | > 10 | > 10 | 0.5 | 2.2 | > 10 | Active | Active |  |  |  |  | > 50 |  |  | 
9 |  | CN1C(=O)[C@]23CC4=CC=C[C@H](O)[C@H]4N2C(=O)[C@@]1(CO)SS3 |  |  |  |  |  |  |  |  |  |  |  |  |  | Active | Active | Active
10 |  | O=C1C(NC2Cc3cc(Br)c(O)cc3S2)=CC2=NCCc3c[nH]c1c32 (centres undefined) [MAKALUVAMINE F] | 0.1 | > 10 | 7.2 | 0.25 | 8.3 | > 10 | Active | Active |  |  |  |  |  |  |  | 

Reference: ChEMBL document CHEMBL3853286, “Screening and Biological Effects of Marine Pyrroloiminoquinone Alkaloids: Potential Inhibitors of the HIF-1α/p300 Interaction” (J Nat Prod, 2016)
